Source: ChEMBL document CHEMBL1132965, “Inhibition of Grb2 SH2 domain binding by non-phosphate-containing ligands. 2. 4-(2-Malonyl)phenylalanine as a potent phosphotyrosyl mimetic” (J Med Chem, 2000)

target: Growth factor receptor-bound protein 2 (Homo sapiens, UniProt P62993); test: Inhibition of Growth factor receptor bound protein 2 binding by ELISA assay method
Outline: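 Recombinant purified Grb2 SH2-GST fusion protein preincubated with serial inhibitor dilutions, then added to wells coated overnight with biotinylated Shc-derived phosphopeptide (20 ng/mL); blocking with 5% BSA in TBS, washes with 0.1% BSA/TBS. Bound protein detected with anti-GST antibody plus alkaline phosphatase-conjugated goat anti-mouse antibody, p-nitrophenyl phosphate colorimetric read-out. IC50 from serial dilutions, each concentration in triplicate.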

| Structure (SMILES) | IC50 |
| --- | --- |
| NC(=O)C[C@H](NC(=O)C1(NC(=O)[C@H](Cc2ccc(OC(C(=O)O)C(=O)O)cc2)NC(=O)C(=O)O)CCCCC1)C(=O)NCCCc1cccc2ccccc12 | 1100 nM |
| CC(=O)N[C@@H](Cc1ccc(OCC(=O)O)cc1)C(=O)NC1(C(=O)N[C@@H](CC(N)=O)C(=O)NCCCc2cccc3ccccc23)CCCCC1 | 68000 nM |
| NC(=O)C[C@H](NC(=O)C1(NC(=O)[C@H](Cc2ccc(OCC(=O)O)cc2)NC(=O)C(=O)O)CCCCC1)C(=O)NCCCc1cccc2ccccc12 | 19000 nM |
| NC(=O)C[C@H](NC(=O)C1(NC(=O)[C@H](Cc2ccc(C(C(=O)O)C(=O)O)cc2)NC(=O)C(=O)O)CCCCC1)C(=O)NCCCc1cccc2ccccc12 | 70 nM |
| NC(=O)C[C@H](NC(=O)C1(NC(=O)[C@H](Cc2ccc(C(F)(C(=O)O)C(=O)O)cc2)NC(=O)C(=O)O)CCCCC1)C(=O)NCCCc1cccc2ccccc12 | 170 nM |
| NC(=O)C[C@H](NC(=O)C1(NC(=O)[C@H](Cc2ccc(CC(=O)O)cc2)NC(=O)C(=O)O)CCCCC1)C(=O)NCCCc1cccc2ccccc12 | 1000 nM |
| CC(=O)N[C@@H](Cc1ccc(OC(C(=O)O)C(=O)O)cc1)C(=O)NC1(C(=O)N[C@@H](CC(N)=O)C(=O)NCCCc2cccc3ccccc23)CCCCC1 | 2750 nM |
| CC(=O)N[C@@H](Cc1ccc(C(C(=O)O)C(=O)O)cc1)C(=O)NC1(C(=O)N[C@@H](CC(N)=O)C(=O)NCCCc2cccc3ccccc23)CCCCC1 | 160 nM |
| CC(=O)N[C@@H](Cc1ccc(CC(=O)O)cc1)C(=O)NC1(C(=O)N[C@@H](CC(N)=O)C(=O)NCCCc2cccc3ccccc23)CCCCC1 | 6400 nM |
| CC(=O)N[C@@H](Cc1ccc(C(F)(C(=O)O)C(=O)O)cc1)C(=O)NC1(C(=O)N[C@@H](CC(N)=O)C(=O)NCCCc2cccc3ccccc23)CCCCC1 | 680 nM |
| NC(=O)C[C@H](NC(=O)C1(NC(=O)[C@H](Cc2ccc(CP(=O)(O)O)cc2)NC(=O)C(=O)O)CCCCC1)C(=O)NCCCc1cccc2ccccc12 | 50 nM |

Molecules with a lower IC50, results first:

| IC50 | Structure (SMILES) |
| --- | --- |
| 20 nM | CC(=O)N[C@@H](Cc1ccc(CP(=O)(O)O)cc1)C(=O)NC1(C(=O)N[C@@H](CC(N)=O)C(=O)NCCCc2cccc3ccccc23)CCCCC1 |
| 12 nM | CC(=O)N[C@@H](Cc1ccc(C(C(=O)O)C(=O)O)cc1)C(=O)NC1(C(=O)N[C@@H](CC(N)=O)C(=O)NCCCn2ccc3cc(C)ccc32)CCCCC1 |
| 8 nM | Cc1ccc2c(ccn2CCCNC(=O)[C@H](CC(N)=O)NC(=O)C2(NC(=O)[C@H](Cc3ccc(C(C(=O)O)C(=O)O)cc3)NC(=O)C(=O)O)CCCCC2)c1 |
| 4 nM | CC(=O)N[C@@H](Cc1ccc(CP(=O)(O)O)cc1)C(=O)NC1(C(=O)N[C@@H](CC(N)=O)C(=O)NCCCn2ccc3cc(C)ccc32)CCCCC1 |
| 2 nM | Cc1ccc2c(ccn2CCCNC(=O)[C@H](CC(N)=O)NC(=O)C2(NC(=O)[C@H](Cc3ccc(CP(=O)(O)O)cc3)NC(=O)C(=O)O)CCCCC2)c1 |
